How the values were obtained:
[1] = target: Carbonic anhydrase 1 (Homo sapiens, UniProt P00915); assay: Inhibition of human recombinant carbonic anhydrase 1 expressed in Escherichia coli by stopped flow CO2 hydration assay
[2] = target: Carbonic anhydrase 2 (Homo sapiens, UniProt P00918); assay: Inhibition of human recombinant carbonic anhydrase 2 expressed in Escherichia coli by stopped flow CO2 hydration assay
[3] = target: Carbonic anhydrase 9 (Homo sapiens, UniProt Q16790)
[4] = test system: MCF7; assay: Induction of apoptosis in human MCF7 cells assessed as total apoptotic cells by Annexin V-FITC/propidium iodide staining based flow cytometry (reference value: 1.54%); type: functional
[5] = test system: MCF7; assay: Antiproliferative activity against human MCF7 cells measured after 48 hrs under hypoxia condition by MTT assay; type: functional, cell-based; conditions: MCF7, 48 h
Outline: (§1)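 MCF-7 (ATCC) grown in DMEM with 10% heat-inactivated FBS, 1% L-glutamine (2.5 mM), HEPES (10 mM), 50 µg/mL gentamycin, at 37 C, 5% CO2. Hypoxia induced chemically with CoCl2 (100 µM); normoxic cells without it. Viability by MTT colorimetric assay after 48 h exposure; IC50 is the concentration giving 50% growth inhibition relative to untreated controls.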

[6] = test system: MCF7; assay: Induction of apoptosis in human MCF7 cells assessed as early apoptotic cells by Annexin V-FITC/propidium iodide staining based flow cytometry (reference value: 1.05%); type: functional
[7] = test system: MCF7; assay: Induction of cell cycle arrest in human MCF7 cells assessed as accumulation at S phase at IC50 after 24 hrs by propidium iodide staining based flow cytometric analysis (reference value: 41.36%); type: functional
[8] = test system: MCF7; assay: Antiproliferative activity against human MCF7 cells measured after 48 hrs under normoxia condition by MTT assay; type: functional, cell-based; conditions: MCF7, 48 h; outline: as §1
[9] = test system: MCF7; assay: Induction of apoptosis in human MCF7 cells assessed as necrotic cells by Annexin V-FITC/propidium iodide staining based flow cytometry (reference value: 0.35%); type: functional
[10] = test system: MCF7; assay: Induction of cell cycle arrest in human MCF7 cells assessed as accumulation at G0/G1 phase at IC50 after 24 hrs by propidium iodide staining based flow cytometric analysis (reference value: 56.27%); type: functional
[11] = test system: MCF7; assay: Induction of apoptosis in human MCF7 cells assessed as late apoptotic cells by Annexin V-FITC/propidium iodide staining based flow cytometry (reference value: 0.49%); type: functional
[12] = test system: MCF7; assay: Induction of cell cycle arrest in human MCF7 cells assessed as accumulation at Pre-G1 phase at IC50 after 24 hrs by propidium iodide staining based flow cytometric analysis (reference value: 1.89%); type: functional
[13] = test system: MCF7; assay: Induction of cell cycle arrest in human MCF7 cells assessed as accumulation at G2/M phase at IC50 after 24 hrs by propidium iodide staining based flow cytometric analysis (reference value: 2.37%); type: functional

Sequence of Carbonic anhydrase 1 (P00915 whole entry): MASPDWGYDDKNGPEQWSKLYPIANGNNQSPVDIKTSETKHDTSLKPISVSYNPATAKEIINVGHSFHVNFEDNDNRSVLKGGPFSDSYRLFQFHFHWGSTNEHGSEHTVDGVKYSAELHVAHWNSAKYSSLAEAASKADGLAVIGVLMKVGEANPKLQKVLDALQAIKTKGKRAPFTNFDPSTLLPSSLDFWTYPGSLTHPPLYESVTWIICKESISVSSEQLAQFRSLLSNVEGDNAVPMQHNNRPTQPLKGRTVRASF

Ki [1] | Ki [2] | Ki [3] | Structure (SMILES) | other results
101 nM | 24 nM | 20.9 nM | NS(=O)(=O)c1ccc(N/N=C/c2ccc(N3CCCCC3)cc2)cc1 | 
149 nM | 65.6 nM | 8.9 nM | C/C(=N\Nc1ccc(S(N)(=O)=O)cc1)c1ccc(N2CCOCC2)cc1 | 
240 nM | 94.6 nM | 46.3 nM | NS(=O)(=O)c1ccc(N/N=C/c2ccc(-n3nnc4ccccc43)cc2)cc1 | 
96.2 nM | 29.9 nM | 19.4 nM | NS(=O)(=O)c1ccc(N/N=C/c2ccc(N3CCCC3)cc2)cc1 | 
87.4 nM | 34.5 nM | 16.5 nM | NS(=O)(=O)c1ccc(N/N=C/c2ccc(N3CCOCC3)cc2)cc1 | 
 |  | 17.3 nM | C/C(=N\NC(=O)c1ccc(S(N)(=O)=O)cc1)c1ccc(N2C(=O)c3c(Cl)c(Cl)c(Cl)c(Cl)c3C2=O)cc1 | 
130 nM | 8.2 nM | 10.1 nM | NS(=O)(=O)c1ccc(C(=O)N/N=C/c2ccc(-n3ccnc3)cc2)cc1 | Activity [4]: 16.22%; IC50 [5]: 8.53 µM; Activity [6]: 4.29%; Activity [7]: 29.66%; IC50 [8]: 3.32 µM; Activity [9]: 3.14%; Activity [10]: 36.49%; Activity [11]: 11.93%; Activity [12]: 19.36%; Activity [13]: 33.85%
266 nM | 89.5 nM | 2 nM | C/C(=N\Nc1ccc(S(N)(=O)=O)cc1)c1ccc(N2CCN(C)CC2)cc1 | IC50 [5]: 17.3 µM; IC50 [8]: 7.72 µM
111 nM | 69.2 nM | 7.2 nM | C/C(=N\Nc1ccc(S(N)(=O)=O)cc1)c1ccc(N2CCCCC2)cc1 | 
76.8 nM | 17.9 nM | 14.6 nM | NS(=O)(=O)c1ccc(N/N=C/c2ccc(-n3ccnc3)cc2)cc1 | 
153 nM | 9.3 nM | 3.3 nM | NS(=O)(=O)c1ccc(C(=O)N/N=C/c2ccc(N3CCCCC3)cc2)cc1 | 
357 nM | 62.3 nM | 23.7 nM | NS(=O)(=O)c1ccc(C(=O)N/N=C/c2ccc(-n3nnc4ccccc43)cc2)cc1 | 
175 nM | 15.6 nM | 8.6 nM | NS(=O)(=O)c1ccc(C(=O)N/N=C/c2ccc(N3CCOCC3)cc2)cc1 | 
95.4 nM | 57.7 nM | 18.3 nM | C/C(=N\Nc1ccc(S(N)(=O)=O)cc1)c1ccc(N2CCCC2)cc1 | 
347 nM | 12.5 nM | 3.1 nM | NS(=O)(=O)c1ccc(C(=O)N/N=C/c2ccc(N3CCCC3)cc2)cc1 | 

Source: ChEMBL document CHEMBL4351020, “Application of hydrazino and hydrazido linkers to connect benzenesulfonamides with hydrophilic/phobic tails for targeting the middle region of human carbonic anhydrases active site: Selective inhibitors of hCA IX” (Eur J Med Chem, 2019)
